Laboratory results reported in ChEMBL document CHEMBL1131251, “Inhibition of in vitro and in vivo HIV replication by a distamycin analogue that interferes with chemokine receptor function: a candidate for chemotherapeutic and microbicidal application” (J Med Chem, 1998).

Assays:
Details in all cases: HEK293; concentration not given here
[1] = target: C-C chemokine receptor type 5 (Homo sapiens) (UniProt P51681); test: The compound was tested for inhibition of Chemokine (MIP-1Alpha) binding against C-C chemokine receptor type 5 transfected in HEK 293 cells; type: cell-based
C-C chemokine receptor type 5 (Homo sapiens), sequence (P51681 whole entry, looked up): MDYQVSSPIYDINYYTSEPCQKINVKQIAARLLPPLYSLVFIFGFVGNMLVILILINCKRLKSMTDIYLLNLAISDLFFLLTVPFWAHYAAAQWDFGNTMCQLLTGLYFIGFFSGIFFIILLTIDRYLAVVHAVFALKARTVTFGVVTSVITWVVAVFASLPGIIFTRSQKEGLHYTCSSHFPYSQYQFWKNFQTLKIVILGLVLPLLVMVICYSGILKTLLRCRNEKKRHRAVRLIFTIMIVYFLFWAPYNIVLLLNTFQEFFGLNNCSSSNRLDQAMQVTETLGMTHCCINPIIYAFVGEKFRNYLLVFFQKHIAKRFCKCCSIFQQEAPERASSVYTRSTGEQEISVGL
In short: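 Competition binding in HEK-293 cells transfected with the named receptor, at 1 × 10^6 cells/mL in RPMI 1640 with 1% BSA and 5 mM HEPES pH 8.0. Cells were mixed with 0.2 ng/assay radiolabeled chemokine plus test compound at a single concentration of 200 μM, rotated 45 min at room temperature, then spun through a 10% sucrose/PBS cushion. Cell-bound radioactivity was gamma-counted; triplicates, n ≥ 2; t-test against a drug-free control.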

CXCR2 (Homo sapiens) [2] = test: The compound was tested for inhibition of Chemokine (IL-8) binding against CXCR2 transfected in HEK 293 cells
[3] = target: C-C chemokine receptor type 5 (Homo sapiens) (UniProt P51681); test: The compound was tested for inhibition of Chemokine (RANTES) binding against C-C chemokine receptor type 5 transfected in HEK 293 cells; type: cell-based
In short: (§1)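 CCR5 stably transfected HEK-293 cells at 1 × 10^6 cells/mL in RPMI 1640, 1% BSA, 5 mM HEPES pH 8.0. Constant radiolabeled chemokine (0.2 ng/assay) plus competitor at a single 200 μM concentration. Rotated 45 min at room temperature, spun through a 10% sucrose/PBS cushion, and cell-bound radioactivity gamma-counted. Inhibition measured against a drug-free control; triplicate, n ≥ 2.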

[4] = target: C-C chemokine receptor type 5 (Homo sapiens) (UniProt P51681); test: The compound was tested for inhibition of Chemokine (MIP-1Beta) binding against C-C chemokine receptor type 5 transfected in HEK 293 cells; type: cell-based; in short: as §1
CXCR2 (Homo sapiens) [5] = test: The compound was tested for inhibition of Chemokine r (IL-8) binding against CXCR2 transfected in HEK 293 cells

Row | Compound | inhibition [1] [%] | inhibition (CXCR2 (Homo sapiens) [2]) [%] | inhibition [3] [%] | inhibition [4] [%] | inhibition (CXCR2 (Homo sapiens) [5]) [%]
1 | Cn1cc(NC(=O)c2cc(NC(=O)Nc3c[nH]c(C(=O)Nc4cc(C(=O)Nc5ccc(S(=O)(=O)O)c6cccc(S(=O)(=O)O)c56)n(C)c4)c3)c[nH]2)cc1C(=O)Nc1ccc(S(=O)(=O)O)c2cccc(S(=O)(=O)O)c12 | 6.5 | 5.4 | -3.1 | – | –
2 | Cn1cc(N)cc1C(=O)Nc1ccc(S(=O)(=O)O)c2cc(S(=O)(=O)O)ccc12 | 9.5 | – | -1 | 6.6 | 0.3
